Measurements from ChEMBL document CHEMBL1138316, “Design, synthesis, and melatoninergic activity of new azido- and isothiocyanato-substituted indoles” (J Med Chem, 2007).
Active and inactive are the calls of the source. The rule behind the calls is not given here.

Assays:
Format in all cases: functional
Xenopus laevis [1] = species: Xenopus laevis; assay: Agonist activity at melatonin receptor in Xenopus laevis melanophores assessed as effect on pigment granule distribution at 100 uM
Procedure, shortened: (§1)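 Agonist response in Xenopus laevis melanophores was tested up to a highest concentration of 100 µM and reported as pEC50. Values are the mean ± SEM of triplicate experiments.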

[2] = Antagonist activity at melatonin receptor in Xenopus laevis melanophores assessed as reduction of melatonin-induced pigment aggregation
Procedure, shortened: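 Antagonism of the melatonin response in Xenopus laevis melanophores was reported as pIC50. Values are the mean ± SEM of triplicate experiments.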

Xenopus laevis [3] = species: Xenopus laevis; assay: Agonist activity at melatonin receptor in Xenopus laevis melanophores assessed as effect on pigment granule distribution at 100 uM relative to melatonin
Procedure, shortened: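 In Xenopus laevis melanophores, maximal agonist action at 100 µM was expressed as a percentage of the response to 1 nM melatonin. Data come from triplicate experiments.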

[4] = Agonist activity at melatonin receptor in Xenopus laevis melanophores assessed as effect on pigment granule distribution; procedure, shortened: as §1

Row | SMILES | Activity (Xenopus laevis [1]) | Log IC50 [2] | Activity (Xenopus laevis [3]) [%] | Log EC50 [4]
1 | [N-]=[N+]=NCCCn1ccc2ccccc21 | inactive | -4.82 | – | –
2 | COc1ccc2[nH]cc(CCCN=[N+]=[N-])c2c1 | inactive | -5.03 | – | –
3 | COc1ccc2[nH]cc(CCCN=C=S)c2c1 | inactive | -4.49 | – | –
4 | [N-]=[N+]=NCCCc1cc2ccccc2[nH]1 | inactive | -4.72 | – | –
5 | CC(=O)NCCc1c(Cc2ccccc2)[nH]c2ccccc12 [LUZINDOLE] | inactive | -5.61 | – | –
6 | COc1ccc2[nH]cc(CCN=C=S)c2c1 | inactive | -5.47 | – | –
7 | COc1ccc2c(ccn2CCCN=C=S)c1 | inactive | -4.91 | – | –
8 | COc1ccc2[nH]c(CCCN=C=S)cc2c1 | – | -4.47 | 41 | –
9 | COc1ccc2[nH]cc(CCN=[N+]=[N-])c2c1 | inactive | -5.09 | – | –
10 | S=C=NCCCc1c[nH]c2ccccc12 | – | -3.92 | 31 | –
11 | COc1ccc2[nH]cc(CCNC(C)=O)c2c1 [MELATONIN] | – | – | – | -10.07
12 | COc1ccc2c(ccn2CCCN=[N+]=[N-])c1 | inactive | -4.81 | – | –
13 | S=C=NCCCn1ccc2ccccc21 | – | -4.04 | 28 | –
14 | S=C=NCCCc1cc2ccccc2[nH]1 | – | -4.35 | 38 | –
15 | [N-]=[N+]=NCCCc1c[nH]c2ccccc12 | inactive | -4.79 | – | –
16 | COc1ccc2[nH]c(CCCN=[N+]=[N-])cc2c1 | inactive | -4.15 | – | –
